From ChEMBL document CHEMBL4414561, “Cholinesterase Inhibitory Arisugacins L-Q from a Penicillium sp. Isolate Obtained through a Citizen Science Initiative and Their Activities in a Phenotype-Based Zebrafish Assay” (J Nat Prod, 2019)
Activity calls are given as the source filed them. No cut-off for these calls is given here.

What was measured:
Acetylcholinesterase = Acetylcholinesterase (Electrophorus electricus, UniProt O42275); experiment: Inhibition of electric eel AChE incubated for 15 mins by Ellman's method
Acetylcholinesterase, sequence (O42275 whole entry): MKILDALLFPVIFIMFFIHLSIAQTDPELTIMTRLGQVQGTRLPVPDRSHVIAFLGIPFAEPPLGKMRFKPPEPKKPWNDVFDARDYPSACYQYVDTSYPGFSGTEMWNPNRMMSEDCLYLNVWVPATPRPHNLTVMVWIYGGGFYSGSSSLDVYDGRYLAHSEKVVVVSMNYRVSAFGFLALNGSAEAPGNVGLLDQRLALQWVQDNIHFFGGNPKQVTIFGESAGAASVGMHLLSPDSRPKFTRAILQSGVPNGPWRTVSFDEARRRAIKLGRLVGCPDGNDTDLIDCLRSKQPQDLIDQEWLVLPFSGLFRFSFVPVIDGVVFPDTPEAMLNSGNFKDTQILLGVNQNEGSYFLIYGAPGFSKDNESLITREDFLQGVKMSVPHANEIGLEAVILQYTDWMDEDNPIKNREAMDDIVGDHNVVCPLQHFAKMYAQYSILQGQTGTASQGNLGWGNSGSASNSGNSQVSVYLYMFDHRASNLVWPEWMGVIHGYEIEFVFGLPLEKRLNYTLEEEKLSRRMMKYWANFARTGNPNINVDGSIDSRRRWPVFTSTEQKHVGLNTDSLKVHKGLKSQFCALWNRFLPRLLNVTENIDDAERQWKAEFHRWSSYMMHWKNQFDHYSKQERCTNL
How it was run: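 Colorimetric kit assay with Electrophorus electricus AChE. Compound is incubated with enzyme for 15 min. Assay buffer containing AChE substrate and DTNB is then added, and absorbance is read at 0 and 15 min.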

[1] = molecular target: Cholinesterase (Equus caballus) (UniProt P81908); experiment: Inhibition of equine serum BChE at 50 uM using S-butyrylthiocholine iodide as substrate incubated for 15 mins by Ellman's method relative to control
Cholinesterase (Equus caballus), sequence (P81908 whole entry): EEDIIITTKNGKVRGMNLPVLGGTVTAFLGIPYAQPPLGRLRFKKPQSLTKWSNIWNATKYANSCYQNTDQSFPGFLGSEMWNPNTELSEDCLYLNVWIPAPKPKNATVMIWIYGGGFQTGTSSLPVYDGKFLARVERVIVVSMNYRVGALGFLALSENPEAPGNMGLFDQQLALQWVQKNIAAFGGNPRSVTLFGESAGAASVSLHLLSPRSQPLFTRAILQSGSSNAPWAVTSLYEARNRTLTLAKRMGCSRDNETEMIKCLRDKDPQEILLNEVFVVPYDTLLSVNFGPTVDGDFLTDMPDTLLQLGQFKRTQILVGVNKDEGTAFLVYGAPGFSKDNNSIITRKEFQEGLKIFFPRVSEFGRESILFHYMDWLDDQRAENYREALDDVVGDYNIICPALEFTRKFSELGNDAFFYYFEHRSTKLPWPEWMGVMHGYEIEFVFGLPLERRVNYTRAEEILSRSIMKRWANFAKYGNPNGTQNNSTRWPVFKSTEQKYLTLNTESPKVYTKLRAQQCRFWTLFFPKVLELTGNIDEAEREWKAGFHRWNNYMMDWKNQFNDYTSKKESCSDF
How it was run: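 Same colorimetric kit with equine serum butyrylcholinesterase and S-butyrylthiocholine iodide substrate plus DTNB. Compound is preincubated with enzyme for 15 min. Absorbance is read at 0 and 15 min after substrate addition. Sample tested at 50 μM.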

Danio rerio [2] = species on record: Danio rerio; experiment: Induction of paralysis in AB/TU zebra fish at 1 uM treated at 7 hpf and measured after 72 hrs; type: functional, organism-based
How it was run: (§1)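 Embryos exposed from 7 h postfertilization and scored for paralysis at 72 hpf. Value is the lowest concentration giving paralysis; […]. Pure compounds come from 10 mM DMSO stocks, with further dilutions made in DMSO.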

[3] = molecular target: Acetylcholinesterase (Electrophorus electricus) (UniProt O42275); experiment: Inhibition of electric eel AChE at 50 uM incubated for 15 mins by Ellman's method relative to control
Acetylcholinesterase (Electrophorus electricus), sequence (O42275 24-633 limits assumed): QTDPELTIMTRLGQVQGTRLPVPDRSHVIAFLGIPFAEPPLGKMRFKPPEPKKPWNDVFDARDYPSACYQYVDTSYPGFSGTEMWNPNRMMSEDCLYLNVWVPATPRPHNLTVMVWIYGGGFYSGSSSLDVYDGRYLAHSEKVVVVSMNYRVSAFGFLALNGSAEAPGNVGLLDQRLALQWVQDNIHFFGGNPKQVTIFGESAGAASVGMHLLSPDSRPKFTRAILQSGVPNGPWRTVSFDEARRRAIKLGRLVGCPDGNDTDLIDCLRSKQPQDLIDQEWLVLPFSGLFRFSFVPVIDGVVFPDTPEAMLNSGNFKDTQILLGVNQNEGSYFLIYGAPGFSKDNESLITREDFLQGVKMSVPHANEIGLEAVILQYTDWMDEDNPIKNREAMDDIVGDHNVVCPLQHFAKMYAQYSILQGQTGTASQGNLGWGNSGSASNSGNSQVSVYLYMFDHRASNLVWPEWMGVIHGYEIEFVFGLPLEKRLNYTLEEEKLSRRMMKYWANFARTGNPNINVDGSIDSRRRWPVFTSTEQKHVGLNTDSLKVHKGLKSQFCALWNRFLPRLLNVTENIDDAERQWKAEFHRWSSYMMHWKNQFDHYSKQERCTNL
How it was run: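 Colorimetric kit assay with Electrophorus electricus AChE. Compound is incubated with enzyme for 15 min. Assay buffer containing AChE substrate and DTNB is then added, and absorbance is read at 0 and 15 min. Single-point screen at 50 μM; IC50 also determined.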

Danio rerio [4] = species on record: Danio rerio; experiment: Induction of paralysis in AB/TU zebra fish at 100 uM treated at 7 hpf and measured after 72 hrs; type: functional, organism-based; how it was run: as §1
Danio rerio [5] = species on record: Danio rerio; experiment: Induction of paralysis in AB/TU zebra fish at 5 uM treated at 7 hpf and measured after 72 hrs; type: functional, organism-based; how it was run: as §1
Danio rerio [6] = species on record: Danio rerio; experiment: Induction of paralysis in AB/TU zebra fish at 50 uM treated at 7 hpf and measured after 72 hrs; type: functional, organism-based; how it was run: as §1
Danio rerio [7] = species on record: Danio rerio; experiment: Induction of paralysis in AB/TU zebra fish at 10 uM treated at 7 hpf and measured after 72 hrs; type: functional, organism-based; how it was run: as §1

| SMILES | IC50 (Acetylcholinesterase) [µM] | inhibition [1] [%] | Activity (Danio rerio [2]) | inhibition [3] [%] | Activity (Danio rerio [4]) | Activity (Danio rerio [5]) | Activity (Danio rerio [6]) | Activity (Danio rerio [7]) |
| --- | --- | --- | --- | --- | --- | --- | --- | --- |
| COc1ccc(-c2cc3c(c(=O)o2)C[C@]2(O)[C@@]4(C)C(=O)C[C@@H](O)C(C)(C)[C@]4(O)CC[C@@]2(C)O3)cc1 | 0.191 | 0 | Active | 98 | – | – | – | – |
| CC(C)NP(=O)(NC(C)C)OP(=O)(NC(C)C)NC(C)C [TETRAISOPROPYL PYROPHOSPHORAMIDE] | > 100 | 15.1 | – | 1.3 | inactive | – | – | – |
| COc1ccc(-c2cc3c(c(=O)o2)C[C@@H]2[C@@]4(C)CCC(=O)C(C)(C)[C@@H]4CC[C@@]2(C)O3)cc1 | > 100 | 11.6 | – | 26.9 | – | Active | – | – |
| COc1ccc(-c2cc3c(c(=O)o2)C[C@]2(O)[C@@]4(C)CC[C@H](O)C(C)(C)[C@]4(O)CC[C@@]2(C)O3)cc1 | 3.9 | 4.7 | – | 89.4 | – | – | Active | – |
| COP(=S)(OC)SCn1nnc2ccccc2c1=O | – | 3.3 | Active | 12.2 | – | – | – | – |
| COc1ccc(-c2cc3c(c(=O)o2)C[C@H]2[C@@](C)(CC[C@@]4(O)C(C)(C)C(=O)CC[C@]24C)O3)cc1 | 1.4 | 32.6 | – | 95.1 | – | Active | – | – |
| COc1ccc(-c2cc3c(c(=O)o2)C[C@]2(O)[C@@]4(C)[C@H](O)C[C@@H](O)C(C)(C)[C@]4(O)CC[C@@]2(C)O3)cc1 | > 100 | 0 | – | 29.2 | inactive | – | – | – |
| COc1ccc(-c2cc(O)c(C/C=C(\C)CC/C=C(\C)CCC(O)C(C)(C)O)c(=O)o2)cc1 (stereo unspecified) | > 100 | 4.7 | – | 34.1 | – | – | – | Active |
| COc1ccc(-c2cc(O)c(C/C=C(\C)CC/C=C(\C)CCC=C(C)C)c(=O)o2)cc1 | > 100 | 0 | – | 4.3 | – | – | Active | – |
| CNC(=O)Oc1ccc2c(c1)[C@]1(C)CCN(C)[C@@H]1N2C | – | 93.2 | – | 99.8 | Active | – | – | – |
| COc1ccc(-c2cc3c(c(=O)o2)C[C@]2(O)[C@@]4(C)CCC(=O)C(C)(C)[C@]4(O)CC[C@@]2(C)O3)cc1 | – | 9.3 | – | 96.6 | inactive | – | – | – |
| COc1ccc(-c2cc3c(c(=O)o2)C[C@]2(O)[C@@]4(C)CC[C@@H](O)C(C)(C)[C@]4(O)CC[C@@]2(C)O3)cc1 | – | 0 | – | 83.4 | inactive | – | – | – |
| COc1ccc(-c2cc3c(c(=O)o2)C[C@H]2[C@@]4(C)C=CC(=O)C(C)(C)[C@@H]4CC[C@@]2(C)O3)cc1 | 66 | 0 | – | 40.3 | – | Active | – | – |
| COc1ccc(-c2cc3c(c(=O)o2)C[C@]2(O)[C@@]4(C)[C@H](O)CC(=O)C(C)(C)[C@@]4(O)CC[C@@]2(C)O3)cc1 | 4.6 | 0 | – | 83.6 | inactive | – | – | – |
| COc1ccc(-c2cc3c(c(=O)o2)C[C@@H]2[C@@]4(C)CC[C@H](O)C(C)(C)[C@@H]4CC[C@@]2(C)O3)cc1 | – | 4.7 | – | 3 | inactive | – | – | – |
| COc1ccc(-c2cc3c(c(=O)o2)C[C@]2(O)[C@@]4(C)CC[C@@H](OC(C)=O)C(C)(C)[C@]4(O)CC[C@@]2(C)O3)cc1 | – | 4.7 | – | 60.1 | – | – | – | Active |
| COc1ccc(-c2cc3c(c(=O)o2)C[C@H]2[C@@](C)(CC[C@@]4(O)C(C)(C)[C@@H](O)CC[C@]24C)O3)cc1 | – | 7 | – | 75.4 | inactive | – | – | – |
